Source: the EternaBench riboswitch data

Test system: MS2 coat protein
Assay: apparent Kd, MS2 coat protein; higher = weaker binding; RNA-MaP array; FMN 200 µM where present
Method in brief: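 Each design was made on Illumina sequencing-chip clusters by stalled E. coli RNA polymerase and titrated with SNAP-549-labelled MS2 coat protein from 0.7 or 1.5 nM, doubling to 3 µM, in the absence and then the presence of constant ligand. The buffer was 100 mM Tris-HCl pH 7.5, 80 mM KCl, 4 mM MgCl2, BSA, DTT, yeast tRNA and Tween-20. The apparent Kd is the median of filtered per-cluster fits of binding curves, with green signal normalised to red-channel RNA signal and control-cluster median Fmax.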

[1] = designed as: OFF switch for flavin mononucleotide, no ligand
[2] = ligand present: flavin mononucleotide, designed as: OFF switch for flavin mononucleotide
[3] = designed as: ON switch for flavin mononucleotide, no ligand
[4] = ligand present: flavin mononucleotide, designed as: ON switch for flavin mononucleotide

Sequence	apparent Kd [1] [nM]	apparent Kd [2] [nM]	apparent Kd [3] [nM]	apparent Kd [4] [nM]
AUCAGCUCUUCAGGAUAUACGUCACUGCGUCAGCAGUGUGGUAAGAUCACAUGAGGAUCACCCAUGUAGAAGGGACGAGCUGAU	12.2	173	–	–
AGCCCGGGAGGAUAUCCAAUAUAUGACAUGAGGAUCACCCAUGUUUCCACUCGUACCUCCGGAGAAGGCCCGGCGA	19.7	19.4	–	–
UACCUAUUUAUGGUAUUUCAAUAUGAGGAUAUCAUUUAUUUAUACAUGAGGAUCACCCAUGUUACUGAGAAGGCAUAUUUAAUA	–	–	11.4	6.01
GUCAGCUCGUGAGGAUAUACAACACUGCUUCGGCAUUGUAUUAAGAUCACAUGAGGAUCACCCAUGUAGAAGGCACGAGCUGAU	9.1	109	–	–
CGGGCAAUGUCCGAGACAUGAGGAUCACCCAUGUUAGCAGCACAGGAUAUCAUGUUUUGUAAAGGUGAGAAGGGUGAUUGCAUC	–	–	273	139
GCCAUCGCAUGAGGAUAUGCUCCGGUUUCCGGAGCAGAAGGCAUGUAAUAAGACAUGAGGAUCACCCAUGUAGUUAAGAUGGCA	–	–	7.11	5.55
UUUUAACAUGAGGAUCACCCAUGUGAGGAUAUCGAAAUUUAUAUUAAUAUUUUUAAUUCGAGAAGGCACAUUUU	116	118	–	–
AACUAAGUAUUAAUGGUGUCUGACAGAAGGCAAUAGAAUGAGACCGACAUGAGGAUCACCCAUGUUGAGGAUAUGUCUAGCUAC	6.33	7.27	–	–
AAGGAUCGCACAGGAUAUCAUACAUGAGGAUCACCCAUGUCAGAAAACAAAUGAGAAGGGUGCGCAUUAAUUGCUUGUGAAGAA	–	–	17.9	4.65
AGAUACAACCAGAAGGACAUGAGGAUCACCCAUGUAGGAUAUGGGUUACACGUUCCUGGGAAUUGUAACGACGCUACGAAGAGU	–	–	126	12.8
GCGUGGAAUACAGGAUAUGUUGUACAAUAAUCUUUGAGGCAUUGAGAUUAUACAGAAGGGUAAACAUGAGGAUCACCCAUGUAA	31	25.1	–	–
UCAGGCUUCGAGAAGGACAUGAAUCGUAGCAUUGCUACGAUGAAACAUACAUGAGGAUCACCCAUGUAGGAUAUCGGAGUCUGC	5.14	5.55	–	–
UGGUACAUCGGAGGAUAUCAUGUGUAAACAUGAGGAUCACCCAUGUCGUACGAGAGUACGGAGAUUGAGAAGGCCGAUGUACCU	–	–	88.7	16.5
CAUGUGUUAGGAUAUGCACCGAUCUCCGAAAGGAGAUCGGUGCAGAAGGAACAUGAGGAUCACCCAUGUUGAUG	39.9	140	–	–
GCAAAAGUCCUGAGGGUAGGAGACAGAAGGGCACCGGGAUCACUCCACAUGAGGAUCACCCAUGUGCAGGAUAUGUCGGCUGAA	22.3	327	–	–
AUUAUUGACGAAGGAUAUGGAUACAUGAGGAUCACCCAUGUAUAUUUUGUGAUCAUAUUUAUGAUCCAGAAGGUCGUUGUUUAU	37.3	113	–	–
UCUUUACUGGUCAGGAUAUACAUUCGCUACUCUUUGUAGAAGGGACAUGAGGAUCACCCAUGUACUUUACAUUC	17.9	18	–	–
GAACAUGUCCGAGGAUAUCUGGAAACAUUUCCAAGAGAAGGCGGACAUGAGGAUCACCCAUGUCUCUCCUCAUCAAAUCCAAGU	10.1	91.9	–	–
AUUUUAAUGUCAGGAUAUAUUAGUUUAUAUAUAGUAGAAGGGAUAAUUAUACUCAUGUACAUGAGGAUCACCCAUGUUAAAUAA	–	–	216	79.1
UUUGCAACAUGAGGAUCACCCAUGUAGGAUAUCGCUAUUGUAAUCAUGAAACAUGAUUACAAUAGCGAGAAGGACAUAUGCGGG	44.4	35	–	–
CCCGCCCGUCGAGGAUAUAUUAUAUGACAACAAACACAUACAUGAGGAUCACCCAUGUCCCAUGUAUAGAAGGCGACCUGCGUC	–	–	74.8	98.2
GCUGGGUAGGCAGGAUAUCCUCGCGCAAACACAUGAGGAUCACCCAUGUACACAAAACGUGAUAUGGAGAAGGGCCGACCCACA	–	–	22.4	5.72
ACCGAGACAGAAGGAUAUACAUUGGUUACGCUGUUCGCGUCCUCGACCACAUGAGGAUCACCCAUGUAGAAGGUUUGUAGCGCG	16.5	42.7	–	–
